Assay results taken from ChEMBL document CHEMBL1955783, “Identification and optimization of small molecule antagonists of vasoactive intestinal peptide receptor-1 (VIPR1)” (Bioorg Med Chem Lett, 2012).
Calls of active or inactive are those of the source. The calls are words filed in the database; no cut-off is given here.

Tests used:
Calu-6 = experiment: Cytotoxicity against human Calu6 cells expressing VIPR1 up to 10 uM in presence of 2% serum; assay type: functional, cell-based
Method in brief: (§1)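 Cell proliferation in H727, H1299 and Calu6 lines, chosen for high VIPR1 expression. Medium held 2% serum to limit albumin sequestration. Compounds were tested at concentrations up to 10 µM.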

NCI-H1299 = experiment: Cytotoxicity against human NCI-H1299 cells expressing VIPR1 up to 10 uM in presence of 2% serum; assay type: functional, cell-based; method in brief: as §1
NCI-H727 = experiment: Cytotoxicity against human NCI-H727 cells expressing VIPR1 up to 10 uM in presence of 2% serum; assay type: functional, cell-based; method in brief: as §1
[1] = Plasma protein binding in human; assay type: ADME, cell-free; details: read-out: PPB (converted)
[2] = Plasma protein binding in mouse; assay type: ADME, cell-free; details: read-out: PPB (converted)
[3] = target: T1, Vasoactive intestinal polypeptide receptor 1 (Rattus norvegicus) (UniProt P30083); experiment: Displacement of [125I]VIP from vasoactive intestinal peptide receptor 1 in rat RKE cell membrane after 3 hrs by TopCount assay; assay type: cell membranes
T1 sequence (whole entry): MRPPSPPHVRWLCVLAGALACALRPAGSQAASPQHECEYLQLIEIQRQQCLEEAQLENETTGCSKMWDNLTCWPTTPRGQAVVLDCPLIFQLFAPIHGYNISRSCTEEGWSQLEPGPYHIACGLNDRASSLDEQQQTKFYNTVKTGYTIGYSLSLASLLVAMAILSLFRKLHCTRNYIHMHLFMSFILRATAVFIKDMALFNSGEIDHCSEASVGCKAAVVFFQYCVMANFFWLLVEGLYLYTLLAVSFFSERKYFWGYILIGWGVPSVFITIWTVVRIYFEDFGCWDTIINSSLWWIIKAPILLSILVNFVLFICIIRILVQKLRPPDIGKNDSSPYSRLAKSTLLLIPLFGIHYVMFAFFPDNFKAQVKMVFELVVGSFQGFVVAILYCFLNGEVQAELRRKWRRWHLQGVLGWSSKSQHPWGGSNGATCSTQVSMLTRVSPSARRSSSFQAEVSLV
Method in brief: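 Membranes from RKE-VIPR cells, 5 µg/well final, preincubated 10 min at room temperature with wheat germ agglutinin-coated PVT beads in 50 mM HEPES, 5 mM MgCl2, 1 mM CaCl2, 0.1% BSA. IC50 taken from a four-parameter logistic fit after subtracting nonspecific binding, defined with excess VIP.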

[4] = target: T2, Vasoactive intestinal polypeptide receptor 1 (Rattus norvegicus, UniProt P30083); experiment: Antagonist activity at vasoactive intestinal peptide receptor 1 in rat RKE cells assessed as inhibition of VIP-induced intracellular cAMP accumulation incubated for 15 mins prior to VIP-stimulation measured after 30 mins by HTRF assay
T2 sequence (P30083 whole entry): T1 sequence (whole entry)

Q: Which results are given for CC(C)c1cc(C(C)(C)C)cc(-c2ccc(F)cc2)c1CO?
A: Activity (Calu-6): inactive; Activity (NCI-H1299): inactive; Activity (NCI-H727): inactive; fraction unbound [1]: 0.1; fraction unbound [2]: 0.1; Activity [3]: Active; IC50 [4]: 740 nM

Q: With COc1ccc(-c2cc(C(C)(C)C)cc(C(C)C)c2CO)cc1 as the compound, how does the Activity (Calu-6) read?
A: inactive

Q: And the Activity (NCI-H1299)?
A: inactive

Q: What about the Activity (NCI-H727) of the same compound?
A: inactive

Q: And the Activity [3]?
A: Active

Q: What about the IC50 [4] of the same compound?
A: 1300 nM

Q: With CC(C)c1cc(C(C)(C)C)cc(-c2ccccc2-c2ccccc2)c1CO as the compound, how does the Activity (Calu-6) read?
A: inactive

Q: And the Activity (NCI-H1299)?
A: inactive

Q: And the Activity (NCI-H727)?
A: inactive

Q: What about the Activity [3] of the same compound?
A: Active

Q: And the IC50 [4]?
A: 3200 nM

Q: For CC(C)c1cc(C(C)(C)C)cc(-c2ccccc2)c1CO, which Activity (Calu-6) is on record?
A: inactive

Q: What about the Activity (NCI-H1299) of the same compound?
A: inactive

Q: What about the Activity (NCI-H727) of the same compound?
A: inactive

Q: And the Activity [3]?
A: Active

Q: What about the IC50 [4] of the same compound?
A: 390 nM

Q: What does the source list for COc1ccccc1-c1cc(C(C)(C)C)cc(C(C)C)c1CO?
A: Activity (Calu-6): inactive; Activity (NCI-H1299): inactive; Activity (NCI-H727): inactive; Activity [3]: Active; IC50 [4]: 820 nM

Q: For CC(C)c1cc(C(C)(C)C)cc(-c2cccc(N(C)C)c2)c1CO, which Activity (Calu-6) is on record?
A: inactive

Q: And the Activity (NCI-H1299)?
A: inactive

Q: And the Activity (NCI-H727)?
A: inactive

Q: What about the Activity [3] of the same compound?
A: Active

Q: What about the IC50 [4] of the same compound?
A: 310 nM

Q: What does the source list for Cc1cccc(-c2cc(C(C)(C)C)cc(C(C)C)c2CO)c1?
A: Activity (Calu-6): inactive; Activity (NCI-H1299): inactive; Activity (NCI-H727): inactive; Activity [3]: Active; IC50 [4]: 240 nM
